Test system: MS2 coat protein
Assay: apparent Kd, MS2 coat protein; higher = weaker binding; RNA-MaP array; FMN 200 µM where present
Method in brief: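 The apparent Kd is the median of filtered binding-curve fits, one per cluster, to green signal normalised to red-channel RNA signal and control-cluster median Fmax. The clusters were on Illumina sequencing chips, and stalled E. coli RNA polymerase had transcribed the designs on them. Titration used SNAP-549-labelled MS2 coat protein from 0.7 or 1.5 nM, doubling to 3 µM, without and then with constant ligand, in 100 mM Tris-HCl pH 7.5, 80 mM KCl, 4 mM MgCl2, BSA, DTT, yeast tRNA and Tween-20.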

[1] = designed as: OFF switch for flavin mononucleotide, no ligand
[2] = ligand present: flavin mononucleotide, designed as: OFF switch for flavin mononucleotide
[3] = ligand present: flavin mononucleotide, designed as: ON switch for flavin mononucleotide
[4] = designed as: ON switch for flavin mononucleotide, no ligand

Row | Sequence | apparent Kd [1] [nM] | apparent Kd [2] [nM] | apparent Kd [3] [nM] | apparent Kd [4] [nM]
1 | AAAAAGUCAGGAUAUAUCAAAGCCUAUGAAAGUGGGAAAGGGUAGAAGGGACAUGAGGAUCACCCAUGUAAAAA | 52 | 50.3 | – | –
2 | ACAUGAGGAUCUCCCAUGUAAAAUUAGGAUAUAUAACUGCACAUGAGGAUCACCCAUGUUUAACCGUAGAAGGGAUAAAUAAUU | – | – | 786 | –
3 | UUUUAAUAAAAGAAGGAGCACUACAUGAGGAUCACCCAUGUGUUAGUAGUUAGGAUAUUUAAUAACAUGAGGAUCACCCAUGUA | – | – | 87 | 194
4 | UGUUAGUAGACAGGAUAUUGAAUGUUAAGUAUUAACAUGAGGAUCACCCAUGUAUUAGAUUGGUACAAGAAGGGUCAAGUUUGU | – | – | 653 | 380
5 | UUACCUUAUGAGAAGGCGAUCAUGAAACAUGAUCGAGGAUAUCAUGUAAACAUGAGGAUCACCCAUGUAUGGGUAUUAUGGUAU | – | – | 23.9 | 96
6 | AGUCCACAUGAGGAUCACCCAUGUCUGGAGAAGACAGGAUAUAAGGAAAAAAAAAAAAACUUAGAAGGGUCAAAAA | – | – | 69.7 | 128
7 | UGUCGGAGCAGAGGAUAUUACAUGAGGAUCACCCAUGUAUGAACCAAUAGCUGGAAACAGCAAUGUAAGAAGGCUGCUCCGACA | 37.5 | 531 | – | –
8 | GGAGCGAGCACAGGAUAUAAGCUAACGGUUAGUUUAGAAGGGUGGGAUCAGACAUGAGGAUCACCCAUGUGUGUUUUUGCUCCA | – | – | 314 | 128
9 | GGUGCGUUUGUGAGGAUAUGCUGGUCCUUGGUUCGGCAGAAGGCACAUGAGGAUCACCCAUGUGGUGUCGUCCC | 33 | 98.6 | – | –
10 | AUACUAAAUGAAGGAUAUCUAAGCAUACACCUGAGAGAAGGUCAUUUUUACAUGAGGAUCACCCAUGUUGUGGUUAAUGGGUUA | 290 | 374 | – | –
11 | ACUUUCAUUGUGAGGAUAUGCCCAAAUAAAAGCGGGCAGAAGGCACAUGAGGAUCACCCAUGUCCUGCGGUUAU | 34.6 | 394 | – | –
12 | GGGUACAUCGGAGGAUAUCAUGUAAAUACAUGAGGAUCACCCAUGUCGAUGGAGACAUCGGAGAUUGAGAAGGCCGGUGUACCG | – | – | 9.9 | 165
13 | UUGGAGUACGUAGGAUAUGUAGGAUAUUCCUACAUGAGGAUCACCCAUGUAUGCAUGGAAGAAGGACAGAAGGACGUGCUCCAU | – | – | 16 | 219
14 | GGGUACAUCAGAGGAUAUCAUGUAAAUACAUGAGGAUCACCCAUGUCGAUGGAGACAUCGGAGAUUGAGAAGGCCGAUGUACCG | – | – | 13.4 | 292
15 | GUAUGAAAUACAGGAUAUGUUAGUUUUAAGUGUAUUGGUUAUUACUUAAUUACAGAAGGGUAUUACAUGAGGAUCACCCAUGUA | – | – | 10.8 | 16.5
16 | GGUCCUUCUGUUAGGAUAUGCUAUGGGCUUCCGCAGUAGAAGGAACAUGAGGAUCACCCAUGUCCGAUGCCGUA | – | 121 | – | –
17 | AGCAAAUCAGGAUAUGUACUGGACGACAUGAGGAUCACCCAUGUGAUUCAGUGCGCGAGAACAGAAGGGAUUCGCU | 17.4 | 42.8 | – | –
18 | UUCACUCGAGUCAGGAUAUUAGUCCGCGAUAGUGUUAAGAAGGGACAUGAGGAUCACCCAUGUCACACAUGGAG | 28.2 | 23.2 | – | –
19 | GUAGCGCUUGACAUGAGGAUCACCCAUGUUAGAUUGUUAUGUCAGGAUAUAGUCUAGAAACUAGACUAGAAGGGAUAUGCUACU | – | – | 39.8 | 251

Row | Sequence | apparent Kd [1] [nM] | apparent Kd [2] [nM] | apparent Kd [3] [nM] | apparent Kd [4] [nM]
20 | CUUCGUUGUAAGGAUAUCCAGACUCUUCCUGUCGGAGAAGGUACAACAUGAGGAUCACCCAUGUUGCUACAUGG | 25 | 38.7 | – | –
21 | AGCGUAUGAACAUGAGGAUCACCCAUGUAAACGGAAACGAAUGAGGAUAUCGAUAGCAAAGCUAUCGAGAAGGCAUGGGACGCU | – | – | 36.4 | 159
22 | AGUGUCAUCGAGAAGGCCUCAACAUGAGGAUCACCCAUGUUGCAAAAUGGGAGGAUAUCGCGCGUUAAAAUACGUUUCGUAGCA | – | – | 16.7 | 42.4
23 | AAGCUGUCAGGAUAUCGUUAAUUUAGUUGUUUGUAUUAGUUCGAGAAGGGACAUGAGGAUCACCCAUGUAUAUA | 37.8 | 76.8 | – | –
24 | UUUUAACAUGAGGAUCACCCAUGUGAGGAUAUCGAAAUUUAUAUUUAUAUUAAUUAAACGAGAAGGCACAUUUU | 90.9 | 110 | – | –
25 | AGUCGGAGCAGAGGAUAUAUACAUGAGGAUCACCCAUGUGACUGACUACGCUAGAAAUAGCAUGUAUAGAAGGCUGCUCCGACA | 388 | 946 | – | –
26 | UUCGUGCAGCUUUGCUGUAUGCGUACAUGAGGAUCACCCAUGUAGGAUAUGGUAGGCUUUGCUUACUAGAAGGAUAGUGUGAUC | 97 | 40.3 | – | –
27 | CAGAAGUCAGGAUAUCCAUGGCGGCACUUGCGUGGUGGCGUGGAGAAGGGACAUGAGGAUCACCCAUGUAAAGA | 59.1 | 48.2 | – | –
28 | GCAGCGCCUGACAUGAGGAUCACCCAUGUUAAAUUGUUAAGUCAGGAUAUAGUCUAGAAACUAGACUAGAAGGGAUAUGCUGCU | – | – | 8.57 | 9.96
29 | GUGCAUUACGAGAAGGCGUACUGGUGAAUAUAAAACGACAAAGGUACAUGAGGAUCACCCAUGUACGAGGAUAUCGGUUUGGCU | 9.74 | 29.8 | – | –
30 | GCGUACAUAUCAGGAUAUCAUUGAAUGGAUUAACACAGUGAAUACAUGAGGAUCACCCAUGUGCUUGAGAAGGGAUUACUACGC | 11.1 | 10.4 | – | –
31 | GGUGCGUGUGUGAGGAUAUGCUGGUCCUUGGCUCGGCAGAAGGCACAUGAGGAUCACCCAUGUGGUGUCGUGCC | 22.8 | 49.8 | – | –
32 | AAGGAUCGAGGAUAUACAUAGAUACAGAUACAUGUAGACCUACAUGAGGAUCACCCAUGUAGAAGGCGAUCAUA | 18.8 | 33.7 | – | –
33 | UAGGGCGAGUUAUGUACAAGAUACAUGAGGAUCACCCAUGUGUAGGAUAUGACCCUUAUCGCUGGUCAGAAGGGCACGAGAAUC | 74.1 | 94.2 | – | –
34 | UAAUAAUAAUAAUACCAGUUUACAUGAGGAUCACCCAUGUAUAAGGAUAUGCAGUGGAAUACACUGCAGAAGGUAUACAUCUGG | 18.8 | 35.9 | – | –
35 | AGUACACAUGAGGAUCACCCAUGUGAGGAUAUCGAUGUCCCAGGGCGGGUGCGGGACUCGAGAAGGCACUUGGU | 47 | 154 | – | –
36 | AGUGUCAUCGAGAAGGCCUCAACAUGAGGAUCACCCAUGUUGCCAAAAGGGAGGAUAUCGAUGAUACAGCUACGUUUCGUAGCA | – | – | 4.34 | 4.15
37 | ACUAGAUGCGUGCAAUAACACAUGAGGAUCACCCAUGUGACACAGGAUAUAACCAGAUCAGAAAGUUAGAAGGGUGAGCACGCA | – | – | 18.9 | 29.6
38 | AGCAUGCUAGGAUAUACGAAACAUUAGGGUUCGUCGUAUGAACAUGAGGAUCACCCAUGUAGAAGGAGCGUGCA | 18 | 36.2 | – | –

Row | Sequence | apparent Kd [1] [nM] | apparent Kd [2] [nM] | apparent Kd [3] [nM] | apparent Kd [4] [nM]
39 | AGGAUAAGAAGAACUAUCCAUUGUACAGAAGGCCAACAUGAGGAUCACCCAUGUAAGAAAAGGAUGGAGGAUAUGUAUAGGGCC | – | – | 19.8 | 37.3
40 | CUUCAGUCAGGAUAUGUUAAUCUCGCCACUCCGCGAGCCGGACAGAAGGGACAUGAGGAUCACCCAUGUUAAAC | 29.5 | 21.9 | – | –
41 | ACGCUUUAUGUAGGAUAUUCAGAGAAAGAGAAAGAAGAAGGACAUGAGGAUCACCCAUGUAAGAAGUAGAUAGAGAUGAUACAU | 76.4 | 66.1 | – | –
42 | UGCCGUGUACAGAAGGGCGACAUGAGGAUCACCCAUGUCUCCUUGUUGGUCGUAGGAUAUGUACCGUGGCUCUCUACUGUGGGA | 5.47 | 6.75 | – | –
43 | UGCUACGUUUCGUAGCAGUGUCAUCGAGAAGGCCCUGACAUGAGGAUCACCCAUGUUGUUACAUGGGAGGAUAUCGAUGAUACA | – | – | 5.16 | –
44 | AGGGAGUGAGGAUAUGCUGCUCGUCACUUGCGUGAUGAGUAGCAGAAGGUACAUGAGGAUCACCCAUGUAAAGA | 34.5 | 22.2 | – | –
45 | ACAUGAUAUGUAGGAUAUCACAACUUGUGUUAUAAAAUUGUAUUUUAGGAUUGAGAAGGACAUUUACAUGAGGAUCACCCAUGU | 15.5 | 12.8 | – | –
46 | CUGAGGCUAGGAUAUACGUGAGGUUAGUUGCGAAGCGCUUGACAUGAGGAUCACCCAUGUAGAAGGAGCGGCUU | 22.6 | 28.9 | – | –
47 | GCUAUUGGCUAAGGAUAUGGAUACAUGAGGAUCACCCAUGUAAGAAUUGUGAUCAUAUAAAUGAUCCAGAAGGUAGCUGUUAGC | 280 | 502 | – | –
48 | AUAAGCUCGUCAGGAUAUGCAACACUGUGUAAGCAGUGUGGUAUGAUCACAUGAGGAUCACCCAUGUAGAAGGGACGAGCUUAU | 6.53 | 26.9 | – | –
49 | GGAUAGGACAGAGGAUAUACGUGCUACAGAUACUAGCAAAAUUUCCUCACAUGAGGAUCACCCAUGUAGAAGGCUGUCCUAUCG | 19.3 | 405 | – | –
50 | CCUGGAUCAUGAGGAUAUGGCACCUUAUUGGUGCCAGAAGGCAUGUCUUUUGACAUGAGGAUCACCCAUGUAAUAAAUUCCAGG | – | – | 131 | 933
51 | GGGCUGUCAGGAUAUCCCGGGCCCGGGUAAAUUUGGGCCCGGGAGAAGGGACAUGAGGAUCACCCAUGUGGCCC | 39.2 | 40.5 | – | –
52 | CCUCAACAGUAGGAUAUCAUAAAACUAUUGUGAUGAGAAGGACUGACAUGAGGAUCACCCAUGUUAACGUGAUA | 19.6 | 30.5 | – | –
53 | UAGUAGAUCCGAGGAUAUACAAUCCGGAAACGGUACAUGAGGAUCACCCAUGUAGAAGGCGGAUCUACAGGUACUAAAGUACCU | 5.12 | 7.93 | – | –
54 | GUAUCUUACUGAGGAUAUUUACGAUUAGUGUAGACAUGAGGAUCACCCAUGUGGCGUUAGUCACGGGAGAAGGCAGUUUGAUAC | – | – | 21.3 | 82.5
55 | UUUAUAAAGAUAGGAUAUUGUAUUAUAAUUAAAUAAGAAGGAUCACACAUGAGGAUCACCCAUGUAUGAGGAUCACCCAUGUAU | 15.8 | 14.5 | – | –
56 | AUCAGCUCGUCAGGAUAUACGUCACUGCGUCAGCAGUGUGGUAGGAUCACAUGAGGAUCACCCAUGUAGAAGGGACGAGCUGAU | 23.8 | 297 | – | –
